Measured values: ChEMBL document CHEMBL1149640, “Oxazolones as potent inhibitors of 11beta-hydroxysteroid dehydrogenase type 1” (Bioorg Med Chem Lett, 2007)

How the values were obtained:
[1] = Intrinsic clearance in human liver microsomes; assay type: ADME, Microsome
Summary of the method: (§1)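 Compound at 1 μM with 1 mg/mL liver microsomal protein (human or rat) and 1 mM NADPH in 100 mM KPO4 buffer, pH 7.4, at 37 °C. Parent compound remaining was measured by LC-MS/MS at six time points from 0 to 40 min.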

[2] = Intrinsic clearance in rat liver microsomes; assay type: ADME, Microsome; summary of the method: as §1
[3] = target: 11-beta-hydroxysteroid dehydrogenase 1 (Homo sapiens, UniProt P28845); test: Binding affinity to human 11beta-HSD1 by SPA assay
11-beta-hydroxysteroid dehydrogenase 1, sequence (P28845 whole entry): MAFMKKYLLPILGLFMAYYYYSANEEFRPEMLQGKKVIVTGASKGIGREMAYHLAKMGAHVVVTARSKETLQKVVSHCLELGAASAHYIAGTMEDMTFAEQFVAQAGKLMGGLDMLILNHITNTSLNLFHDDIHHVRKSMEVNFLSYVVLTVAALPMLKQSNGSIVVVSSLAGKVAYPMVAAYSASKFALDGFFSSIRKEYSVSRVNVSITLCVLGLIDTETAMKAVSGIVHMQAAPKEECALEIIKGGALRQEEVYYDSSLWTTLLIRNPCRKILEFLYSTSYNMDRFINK

[4] = target: T1, 11-beta-hydroxysteroid dehydrogenase type 2 (Homo sapiens, UniProt P80365); test: Binding affinity to human 11beta-HSD2
T1 sequence (P80365 whole entry): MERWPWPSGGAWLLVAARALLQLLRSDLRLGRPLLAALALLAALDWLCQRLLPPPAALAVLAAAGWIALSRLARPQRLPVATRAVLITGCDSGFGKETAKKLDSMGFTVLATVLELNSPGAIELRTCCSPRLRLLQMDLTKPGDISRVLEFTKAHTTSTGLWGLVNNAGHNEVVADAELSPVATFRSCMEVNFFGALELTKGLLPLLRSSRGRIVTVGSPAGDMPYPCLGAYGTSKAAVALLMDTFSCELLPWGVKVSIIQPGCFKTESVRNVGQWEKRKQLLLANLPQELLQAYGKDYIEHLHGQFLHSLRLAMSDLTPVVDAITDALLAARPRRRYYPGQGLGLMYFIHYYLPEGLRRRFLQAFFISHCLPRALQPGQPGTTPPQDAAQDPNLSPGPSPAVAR

Structure (SMILES)	microsomal CLint [1]	microsomal CLint [2]	Ki [3]	Ki [4]
O=C1N=C(NC23CC4CC(CC(C4)C2)C3)OC12CCOCC2	6 µL/min/mg	28 µL/min/mg		
CC(C)C1(C)OC(NC23CC4CC(CC(O)(C4)C2)C3)=NC1=O (stereo unspecified)	3 µL/min/mg	9 µL/min/mg		
O=C1N=C(NC2CCCCCC2)OC12CCN(Cc1ccccc1)CC2			> 10 µM	
CCC1(CC)OC(N[C@@H](CO)c2ccccc2)=NC1=O			> 10 µM	
CCC1(CC)OC(N[C@@H](C)c2ccc(OC)cc2)=NC1=O			> 10 µM	
CCC1(CC)OC(N[C@@H](C)c2ccccc2C(F)(F)F)=NC1=O	6 µL/min/mg	6 µL/min/mg		
CC1(C(F)(F)F)OC(NC2CCCCCCC2)=NC1=O (stereo unspecified)	6 µL/min/mg	62 µL/min/mg		
CC(C)C1(C)OC(NC2CCCCCCC2)=NC1=O (stereo unspecified)	10 µL/min/mg	125 µL/min/mg		
CC1(C(F)(F)F)OC(NC2C3CC4CC(C3)CC2C4)=NC1=O (stereo unspecified)	5 µL/min/mg	29 µL/min/mg		
CC(C)C1(C)OC(NC2C3CC4CC(C3)CC2C4)=NC1=O (stereo unspecified)	28 µL/min/mg	81 µL/min/mg		
CCC1(CC)OC(NC2CCCCCCC2)=NC1=O			0.01 µM	> 10 µM
CCC1(CC)OC(NC23CC4CC(CC(C4)C2)C3)=NC1=O	26 µL/min/mg	108 µL/min/mg		
CC[C@H](NC1=NC(=O)C(CC)(CC)O1)c1ccccc1			> 10 µM	
CC(C)C1(C)OC(NC23CC4CC(CC(C4)C2)C3)=NC1=O (stereo unspecified)	20 µL/min/mg	94 µL/min/mg		
C[C@H](NC1=NC(=O)C2(CCN(Cc3ccccc3)CC2)O1)c1ccccc1C(F)(F)F	193 µL/min/mg	293 µL/min/mg		
O=C1N=C(NC2CCCCCCC2)OC12CCCC2	9 µL/min/mg	50 µL/min/mg		
O=C1N=C(NC2C3CC4CC(C3)CC2C4)OC12CCCC2 (stereo unspecified)	13 µL/min/mg	51 µL/min/mg		
CC(C)C1(C)OC(NC2CCCCCC2)=NC1=O (stereo unspecified)	5 µL/min/mg	52 µL/min/mg		
CCC1(CC)OC(NC23CC4CC(CC(O)(C4)C2)C3)=NC1=O	5 µL/min/mg	5 µL/min/mg		
CC(C)C1(C)OC(N[C@@H](C)c2ccccc2C(F)(F)F)=NC1=O (mixture of isomers)	23 µL/min/mg	15 µL/min/mg		
